# Only some compounds are listed: those with a hit (about 1.1% of all), similar ones and a draw of the others.
# Furin inhibitor: blocks human furin protease activity. P09958. purified furin, fluorogenic substrate cleavage. inhibition, % at 20 µM or 30 µM. 220,000 compounds, 0.061% hits; in the data active means inhibition above about 25%
# thrombin 1536: inhibitors of human thrombin; P00734; alpha-thrombin, Boc-VPR-AMC fluorogenic substrate cleavage; inhibition, % at 5 µM; 220,000 compounds, 0.26% hits; AID 1046;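 active means inhibition at or above 40%; inactive means inhibition below 40%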;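 further: 0% = enzyme with no compound and 100% = wells without enzyme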
#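 System: human alpha-thrombin protein; Compound dosing: one concentration per compound, 5 µM, with 0.2% DMSO; Timing: reaction at room temperature; Technique: AMC fluorescence, 355/460 nm; Controls: enzyme without compound as high, wells lacking enzyme as low.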
# hK5 inh: blocks human kallikrein 5 protease activity. recombinant hK5, fluorogenic AMC substrate cleavage. Q9Y337. inhibition, % at 5 µM. 210,000 compounds, 0.59% hits;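 active means inhibition of 40% or more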;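 further: 0% = enzyme controls without compound and 100% = no-enzyme blanks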
# Target sequence (Q9Y337 67-293 limits assumed): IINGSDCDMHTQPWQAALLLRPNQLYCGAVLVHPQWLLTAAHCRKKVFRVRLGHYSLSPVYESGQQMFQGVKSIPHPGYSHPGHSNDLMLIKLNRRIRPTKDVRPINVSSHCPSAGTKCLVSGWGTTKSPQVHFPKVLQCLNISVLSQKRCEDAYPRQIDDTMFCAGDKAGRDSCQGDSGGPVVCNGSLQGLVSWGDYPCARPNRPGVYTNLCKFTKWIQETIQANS
# FXIIa inh: blocks human coagulation factor XIIa protease activity | inhibition, % at 5 µM | P00748 | purified FXIIa, Boc-QGR-AMC fluorogenic substrate, 2 h | 220,000 compounds, 0.3% hits | AID 800; in the data active means inhibition above about 40%;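 further: 0% = enzyme with no compound and 100% = blank without enzyme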
# FXIa inh: factor XIa (human) inhibition; P03951; purified FXIa, Boc-Glu-Ala-Arg-AMC fluorogenic substrate; inhibition, % at 5 µM; 220,000 compounds, 0.14% hits; AID 798;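 active means inhibition of at least 40%; inactive means inhibition below 40%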;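 further: fluorescence of freed AMC excited at 355 nm; 0% = enzyme without compound and 100% = no enzyme blank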
# Numbers without * were called inactive; . = no result given; ! = not confirmed by another sample.
SMILES,Furin inhibitor,thrombin 1536,hK5 inh,FXIIa inh,FXIa inh
N#Cc1cc(C(=O)c2ccccc2O)cn(-c2ccc(Cl)cc2)c1=O,-3.9,7.3,5.6,8.0,2.7
CCC(=O)N(Cc1c(C)nn(-c2ccccc2)c1Cl)c1ccc(Cl)cc1,-3.7,-6.4,-15.0,2.0,-6.8
Cc1ccc(NC(=S)NNS(=O)(=O)c2ccc3ccccc3c2)cc1Cl,-3.2,-1.5,3.0,14.5,10.5
CCCCCCCCS(=O)c1sc2nc3c(cc2c1N)CCCC3 (stereo unspecified),-12.2,-1.0,-8.4,6.3,-0.6
O=c1[nH]nc(Cc2ccc(Cl)cc2Cl)c2ccccc12,-23.9,-0.4,3.3,-5.1,3.1
Cc1ccc(N=CC=C2OC(C)(C)C(C)(C)O2)c(C)c1,-9.9,2.3,-3.6,8.5,7.4
Cc1[nH]c2ccccc2c1NC(=O)CN1CCN(C(=O)c2ccco2)CC1,-8.0,35.3,20.4,59.3*,38.4
COC(=O)c1ccc(CNCC(=O)Nc2ccc(C(=O)OC)cc2)cc1,-21.2,-6.3,-14.5,18.3,15.9
Cc1c(-n2cc(C(=O)c3ccccc3O)cc(C#N)c2=O)c(=O)n(-c2ccccc2)n1C,-5.4,15.7,64.7*,25.6,17.5
CCCNC(=O)c1nnsc1Sc1ccc(Cl)cc1,-25.6,-7.5,-2.8,-1.2,3.0
COc1ccc2[nH]c3c(NCCN(C(C)C)C(C)C)ncnc3c2c1,-13.3,1.3,-62.2,10.5,7.3
COCCNC(=O)COC(=O)c1cc(-c2ccc(OC)cc2)nc2ccccc12,10.0,-0.7,17.1,19.9,4.3
CCC(=O)Nc1cccc(C(=O)OCc2cccc([N+](=O)[O-])c2)c1,-15.1,40.8*,68.2*,26.8,26.5
Clc1ccc(-n2cc(COCc3ccccc3)nn2)cc1,-28.9,-4.8,45.8*,6.6,-1.1
CCc1nnc(NS(=O)(=O)c2ccc(N=CC3=C(O)CC(C)(C)CC3=O)cc2)s1,26.1*,3.6,.,7.5,0.1
NC(=O)c1ccccc1N/C=C/C(=O)c1ccc(F)cc1,27.2*,4.5,-10.6,8.8,3.3
CCCCCCN1C=CC=C/C1=C/C=C(C#N)C#N,30.0*,5.0,-6.5,15.0,7.2
COc1cc(/C=C(/NC(=O)c2ccccc2)C(=O)N2CCN(C)CC2)c([N+](=O)[O-])cc1OC,-7.0,19.4,40.5*,10.0,5.4
CCCC(c1nnnn1Cc1cccs1)N1CCN(C2CCCC2)CC1 (stereo unspecified),-15.2,-3.9,1.3,7.6,1.6
CCOC(=O)c1c(C)n(C)c2ccc(OC)c(NC(=O)CCN3CCC(Cc4ccccc4)CC3)c12,4.0,8.9,23.2,27.0,51.8*
CCn1ccc(-c2ccccc2)c(C#N)c1=O,-9.5,-2.8,-12.0,-4.0,-7.4
Cc1ccc(NC(=O)Cn2c(=O)oc3cc(S(=O)(=O)N4CCC(C)CC4)ccc32)cc1C,-15.8,-2.2,-9.6,14.3,3.0
Cc1cc([N+](=O)[O-])ccc1NC(=O)CSc1nccc(=O)[nH]1,-22.3,3.7,-4.1,5.5,-2.4
CCn1c(SCC(=O)Nc2nccs2)nnc1-c1ccccc1,2.9,3.7,40.7*,5.8,5.9
C#CCNc1cc(C)nc2ncnn12,-25.6,104.3*,38.5,14.7,6.9
SMILES,Furin inhibitor,thrombin 1536,hK5 inh,FXIIa inh,FXIa inh
CCN(CC)CCN(C(=O)c1ccc(CN2CCCCC2)o1)C(C(=O)NC1CCCCC1)c1ccc(F)cc1 (stereo unspecified),-37.0,5.8,-2.8,-0.6,-3.2
O=C(Nc1ccc(F)cc1)Nc1ccc(NC(=O)c2ccccc2O)cc1,-14.1,9.9,7.6,12.1,7.6
O=C(NC(NC(=S)Nc1cc(Cl)ccc1Cl)C(Cl)(Cl)Cl)c1ccco1 (stereo unspecified),-25.9,0.1,-0.8,1.2,-2.3
CC(=O)c1ccc(N2CCN(C(=O)CCCn3c(=S)[nH]c4cc5c(cc4c3=O)OCO5)CC2)cc1,-4.2,3.9,-6.3,11.3,4.2
C=CCNC(=O)/C(C#N)=C\c1cc(Cl)c(O)c(OCC)c1,-10.2,48.1*,52.2*,7.7,8.1
Cc1ccc2[nH]c(=O)c(COC(=O)c3cccs3)cc2c1,-19.2,-0.9,-15.4,4.0,5.6
CCOC(=O)c1sc(NC(=O)CSc2nnc(Cc3ccccc3)o2)c(C(=O)OCC)c1C,-14.7,12.4,73.6*,22.3,9.0
COc1ccc(CCc2nc(C)ccc2O)cc1,-15.7,24.1,44.0*!,10.2,3.6
C=CCn1c(SCC(=O)Nc2cccnc2Cl)nnc1-c1ccc(Cl)cc1,0.8,-1.7,-30.5,41.0*,32.1
COc1cccc(N2CCCn3c2nc2c3c(=O)n(CCN3CCOCC3)c(=O)n2C)c1,-19.9,-6.0,-10.5,22.9,2.2
O=C1CC(NNc2nc3ccccc3s2)C(=O)N1c1ccccc1 (stereo unspecified),-10.6,0.9,2.1,-3.7,-1.1
O=C(Cn1nc(-c2ccc(Cl)cc2)ccc1=O)NCC1CCCO1 (stereo unspecified),-31.0,17.3,51.0*,16.2,5.7
CCO[C@@H]1OC(C(=O)N2CCCCCCC2)=C[C@H](C2CCCCC2)[C@H]1CCCO,-12.7,-7.9,-3.9,2.1,-3.2
Cc1cc(C)c(S(=O)(=O)ON2C(=O)c3ccccc3C2=O)cc1C,-5.2,56.1*,29.0,38.2,71.8*
CC(C)C[C@H](NC(=O)c1[nH]cnc1C(=O)N[C@@H](C)C(=O)OC(C)(C)C)C(=O)OC(C)(C)C,-13.5,-4.2,-1.0,5.5,-1.5
CC1(C)CC(=O)C(C=Nc2ccc(O)cc2)=C(O)C1,15.6,2.9,-3.3,18.0,7.7
CCOC(=O)c1c(NC(=O)CSc2nc3ccccc3s2)sc(C(C)=O)c1C,-16.2,5.1,47.3*,17.3,9.4
Cc1ccc(O)c(CO)n1,-16.2,-3.3,0.2,8.8,3.5
Cc1c(NC(=O)C(C)Sc2ncnc3ccccc23)c(=O)n(-c2ccccc2)n1C (stereo unspecified),-13.4,-6.5,-6.5,6.1,10.6
COc1cc(/C=N/n2c(-c3cc(C)[nH]n3)n[nH]c2=S)cc(OC)c1OC,-2.1,-8.8,58.2*,-0.9,-8.1
CCCCc1nc2ccccc2c(NC(=O)CNC(C)(C)C)c1CCC,-13.5,42.2*,37.9,14.3,6.5
O=C(c1ccc(S(=O)(=O)N2CCCCC2)cc1)c1nnc(-c2ccc(Cl)cc2)o1,-13.6,15.5,45.8*,2.3,34.3
CCOC(=O)n1c(=O)n(Cc2c(Cl)cccc2Cl)c2ccccc21,-17.2,6.0,42.5*,14.4,1.8
COc1ccc(-n2ncc3c(NCc4ccccn4)ncnc32)cc1,-11.8,3.1,-8.6,44.5*,24.9
CC1(C)CC(=O)c2cnc(NC(=O)CCc3ccccc3)nc2C1,-16.5,14.3,85.9*,26.1,12.4
O=C(NCc1ccccc1)NC(=O)c1ccccc1,-21.8,2.1,-6.2,6.9,1.2
C=CCn1c(Cc2cccs2)nnc1SCC(=O)NCc1ccco1,-17.6,26.1,17.1,27.5,47.6*
Nc1c(C(=O)NCc2ccc3c(c2)OCO3)nnn1Cc1ccc(Br)cc1,-21.2,2.1,0.9,12.4,2.6

# Source: PubChem BioAssay (several laboratories)
